# Screening data as filed in PubChem BioAssay.
# AI-2 QS modul = Vibrio harveyi AI-2 quorum sensing modulators, primary screen, JMH597 strain, luminescence/OD600 ratio; activity change, % at 7.5 µM; 0.4% of 300,000 active; Vibrio harveyi JMH597 AI-2 luminescence/OD600 ratio, 9 h; stronger effect = lower value; strain lacks LuxN and CqsS sensors; 0 = neutral-control median; AID 2094, 2009; in the data active = activity change below about -75%, passing the limit was not always enough; inconclusive = no clear call, values can overlap the other calls;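 note: luminescence divided by OD600 gain over 9 h not by final OD600 alone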
# V-ATPase pHluor = regulators of yeast V-ATPase proton pumping, primary screen, pHLuorin cytosolic pH fluorescence | response, % at 10 µM | S. cerevisiae | 0.37% of 350,000 active; in the data active = response mostly above about 7.3%, no sharp cut-off; inactive = mostly below about 5.4%; note: actives read high
# CendR NRP1 mod = modulators of CendR peptide binding to NRP-1, primary screen, biochemical, fluorescence polarization, uHTS; 0.85% of 360,000 active; FAM-RPARPAR peptide binding to NRP-1; inhibition, % at 25 µM;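 active = inhibition or corrected inhibition above about 18%, plus a signal ratio from 0.5 to 1.5, limit read from the data, passing the limit was not always enough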
# Target sequence (O14786 whole entry, looked up): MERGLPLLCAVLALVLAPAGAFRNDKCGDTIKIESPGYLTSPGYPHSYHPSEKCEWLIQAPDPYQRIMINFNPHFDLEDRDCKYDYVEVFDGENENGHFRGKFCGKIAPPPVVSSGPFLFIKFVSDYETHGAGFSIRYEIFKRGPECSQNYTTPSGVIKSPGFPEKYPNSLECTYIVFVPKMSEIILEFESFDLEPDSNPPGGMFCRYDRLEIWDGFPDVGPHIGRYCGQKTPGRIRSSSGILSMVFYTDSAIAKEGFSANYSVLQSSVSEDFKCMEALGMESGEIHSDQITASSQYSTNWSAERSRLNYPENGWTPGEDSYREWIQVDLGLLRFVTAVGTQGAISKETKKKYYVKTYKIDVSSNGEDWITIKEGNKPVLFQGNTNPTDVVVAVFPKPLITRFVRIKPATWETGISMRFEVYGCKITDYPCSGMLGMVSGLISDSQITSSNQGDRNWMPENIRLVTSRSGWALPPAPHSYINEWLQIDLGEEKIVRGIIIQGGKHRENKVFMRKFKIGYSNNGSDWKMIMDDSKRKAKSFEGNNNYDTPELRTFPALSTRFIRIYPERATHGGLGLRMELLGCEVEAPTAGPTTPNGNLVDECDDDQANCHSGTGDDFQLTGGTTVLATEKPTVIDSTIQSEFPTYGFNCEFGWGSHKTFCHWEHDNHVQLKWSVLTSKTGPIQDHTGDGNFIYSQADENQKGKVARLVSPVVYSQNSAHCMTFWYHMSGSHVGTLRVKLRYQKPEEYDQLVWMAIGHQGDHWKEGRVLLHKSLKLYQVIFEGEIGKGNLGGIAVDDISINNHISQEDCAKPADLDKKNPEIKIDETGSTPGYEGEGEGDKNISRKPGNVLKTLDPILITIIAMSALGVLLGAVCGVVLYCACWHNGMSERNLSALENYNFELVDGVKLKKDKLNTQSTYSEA
# CR mimetic SO = reduction of superoxide in aged yeast, primary screen, HTS | S. cerevisiae aged cells, superoxide DHE fluorescence; stronger effect = lower value | superoxide response (% of plate mean), % at 10 µM | 0.18% of 330,000 active | AID 2690, 2010;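 active = superoxide response under a set limit, about three screen SD below normal, cut at about 65% in these data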;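 note: yeast aged for seven days with compound at 30 °C before DHE staining; 100% = average MFI of all compound-treated wells on the plate with controls excluded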
# T cruzi inh = inhibitors of intracellular T. cruzi growth, primary screen, luminescence, NIH3T3 host cells; inhibition, % (test concentration not listed); 1.4% of 300,000 active; AID 1885, 2009; T. cruzi beta-gal in NIH3T3, 90 h;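 active = mean inhibition across valid replicates above about 55%, limit read from the data; inconclusive = mean below that limit but half or more replicates reach it; inactive = mean below it, under half of replicates reach it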;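 note: signal also drops with host cell toxicity which is not excluded here; 0% = plate median of DMSO wells and 100% = zero luminescence signal; higher percent means less beta-gal luminescence so fewer parasites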
#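 Incubation – ≥90 h infection period, 3 h prior cell attachment · System – NIH/3T3 fibroblasts plus reporter T. cruzi · Doses – compound pinned at 50 nL/well, DMSO · Read-out basis – percent inhibition of parasite-derived β-gal signal · Signal – luminescent β-galactosidase signal after 60 min lysis · Also added – 5000 T. cruzi trypomastigotes/well · Medium – Low-serum DMEM with 2% FBS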
# HIF act = HIF pathway transcriptional activators, primary screen, cell-based, U2OS HRE-luciferase, luminescence. U2OS HRE-luciferase reporter; normalized: DMSO 0%, desferrioxamine 100%. activation, % at 7.5 µM (by protocol). 0.32% of 300,000 active. AID 1910, 2009;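 active = mean activation of at least 10% of the iron chelator positive control signal, with at least half of replicates also reaching 10%; inconclusive = mean and replicate majority disagree about reaching 10%; inactive = mean and most replicates under 10%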
# * hit, by the source's call; ? = inconclusive; . = not tested or not shown. Compounds with a hit are over-represented: about 3% of the library has one in this group of screens.
SMILES,AI-2 QS modul,V-ATPase pHluor,CendR NRP1 mod,CR mimetic SO,T cruzi inh,HIF act
O=C(O)c1ccc(N2CCCCCC2)c(N2C(=O)c3ccccc3C2=O)c1,16,-2,26*,93,1,0
Cc1ccc(CNC(=O)CCC2CCCN(Cc3cccc4ncccc34)C2)o1 (stereo unspecified),11,6,20,89,66*,0
Cc1cc(NC(=O)CSc2nc(N)c(NC(=O)c3ccc(F)c(F)c3)c(=O)[nH]2)no1,16,-2,23*,103,0,0
Nc1cccc2c(O)cc(S(=O)(=O)O)cc12,.,3,1,.,.,.
O=C(Nc1ccccc1)N1CCc2ccccc2C1,31,-3,8,104,-8,3
CC(C)C[C@@H](CSc1ccc(Br)cc1)N1CCN(C)CCC1=O,-8,-2,10,103,4,4
CCC(C)NCCOCCOc1ccc(F)cc1 (stereo unspecified),-11,1,-2,104,55*,1
COC(C[C@@H]1O[C@@H]1[C@@H](O)[C@@H](C)OCc1ccccc1)OC,10,-5,14,.,-7,0
COc1ccccc1NS(=O)(=O)c1ccc(C)c(C(=O)NCC(c2ccco2)N2CCCCC2)c1 (stereo unspecified),18,-1,4,111,12,-2
CSc1nnc(-c2ccccc2)c(-c2ccccc2)n1,20,5,-4,99,9,0
C/C(=N/NC(=O)C(O)(c1ccccc1)c1ccccc1)c1ccc([N+](=O)[O-])o1,96,1,1,107,75*,0
O=C(COc1ccccc1)Nc1cccc(-c2nc3ccccc3[nH]2)c1,-27,3,3,106,-8,2
COc1ccc(Cl)cc1NC(=O)C/C(C)=N/NC(=O)C(=O)NCc1ccccc1,5,-65,6,79,-8,0
CCOc1ccc(/C=N/n2cc(-c3ccccc3)[nH]c2=S)cc1,21,-1,2,111,73*,3
O=C(CSc1nnc(CNC(=O)C23CC4CC(CC(C4)C2)C3)n1-c1ccc(F)cc1)Nc1ccccc1,21,-4,-6,98,12,0
CC(=O)c1cccc(S(=O)(=O)N2CCC(C(=O)O)(c3ccccc3)CC2)c1,14,-7,24*,101,3,0
COC(=O)c1ccc(NC(=O)Nc2ccc(F)cc2)cc1,24,-3,26*,104,5,2
CC(=O)N(CCC(Cc1ccccc1)c1ccc2c(c1)OCO2)Cc1ccc(Cl)cc1 (stereo unspecified),11,-3,-8,92,64*,-34
Cc1cc(C)n(-c2nc(NCCC(C)C)c3c4c(sc3n2)COC(C)(C)C4)n1,-3,2,4,.,76*,0
COc1cnc(-c2ccccn2)nc1Sc1ccc(Cl)cc1,17,-2,1,115,19,0
Cc1ccc(C(=O)Nc2cccc([N+](=O)[O-])c2)cc1S(=O)(=O)Nc1ccc(NC(=O)c2ccccc2)cc1,-3,-1,-6,94,43,140*
Oc1cccc(/C=N/NC(=S)Nc2cccnc2)c1O,-84*,0,-28,136,-17,14*
CC[C@H](C)Cc1cn([C@@H](CCCN=C(NC(=O)OC(C)(C)C)NC(=O)OC(C)(C)C)C(=O)NCCCCCCCCCCC(=O)N2CCN(C(=O)OC(C)(C)C)CC2)nn1,1,-4,-7,108,59*,-4
O=C(Nc1ccncc1)c1ccc(Cl)c(Cl)c1,-1,2,2,90,62*,1
Cc1ccc2cc3c(NC(=O)CC(C)C)nn(C)c3nc2c1,4,-17,-10,90,-3,0
SMILES,AI-2 QS modul,V-ATPase pHluor,CendR NRP1 mod,CR mimetic SO,T cruzi inh,HIF act
CCN1C(=O)[C@H]2[C@@H](c3ccc(-c4ccc(C(C)=O)cc4)c(OC)c3)N3CCCC[C@@]3(C(=O)OC)[C@H]2C1=O,.,2,0,81,.,.
O=C(O)C[C@H]1c2cc(F)ccc2S(=O)(=O)N1C1CCCC1,-7,-3,14,99,-9,0
Clc1ccc(OCCn2ccnc2)c(Cl)c1,8,0,-5,77,2,0
C#C[C@]1(O)CC[C@H]2[C@@H]3CCc4cc(OC)ccc4[C@H]3CC[C@@]21C,14,1,3,99,10,-1
COc1ccc(/C=N/N2C(=O)C3C4C=CC(C4)C3C2=O)cc1[N+](=O)[O-] (stereo unspecified),-72,1,-1,89,-3,0
C[C@@H]1CN([C@@H](C)CO)C(=O)Cc2cc(NS(=O)(=O)c3ccccc3)ccc2O[C@H]1CN(C)S(C)(=O)=O,.,-2,21*,105,.,.
Nn1c(SC/C=C/c2ccccc2)nnc1-c1ccco1,-55,18*,1,91,-3,1
CCc1ccc(/C=N/Nc2ncnc3nc[nH]c23)cc1,20,-1,6,82,0,0
Cc1ccc(NC(=O)Nc2ccccc2)cc1[N+](=O)[O-],2,0,-8,115,21,3
O=C(NCC(=O)N1CCC(Cc2ccccc2)CC1)c1ccccc1F,.,0,32*,.,.,.
CCNC(=O)COc1cccc(C(=O)NCc2ccccc2)c1,20,1,-4,100,0,75*
CCc1nnc(NC(=O)c2ccc(S(=O)(=O)N(C)c3ccccc3)cc2)o1,11,-4,-9,97,-24,0
O=C(/C=C/c1ccccc1)NC(NC(=S)Nc1cccc(Cl)c1)C(Cl)(Cl)Cl (stereo unspecified),18,0,1,97,59*,1
COc1ccc(CNC(=O)C2CSC(=O)C2)cc1 (stereo unspecified),4,1,1,90,56*,0
COc1ccc(C(=O)NC(=S)NNC(=O)c2ccc3ccccc3n2)cc1,31,-7,9,63*,51,6
COc1ccc(C(=O)NNC(=S)NC(=O)c2ccco2)cc1,-149*,-3,0,126,12,1
Cc1cc(C(=O)NC2Cc3ccccc3C2)c(C)o1,11,0,3,101,-11,3
CCCCC(=O)N(CCOC)c1nnc(-c2ccccc2C)s1,16,0,1,111,28,0
C1=C(c2ccc(-c3ccccc3)cc2)Nc2ncnn2C1c1ccco1 (stereo unspecified),.,-5,144,.,.,.
COc1cc(N=CC2=C(O)c3ccccc3C2=O)cc(OC)c1,7,3,1,105,3,0
Cc1c(C(=O)Nc2nc3ccccc3[nH]2)oc2c(Cl)cccc12,15,-4,-6,81,70*,1
